Source: the EternaBench riboswitch data

Test system: MS2 coat protein
Assay: apparent Kd, MS2 coat protein; higher = weaker binding; RNA-MaP array; FMN 200 µM where present
Outline: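 Stalled E. coli RNA polymerase transcribed the designs on Illumina sequencing-chip clusters. SNAP-549-labelled MS2 coat protein was titrated from 0.7 or 1.5 nM, doubling to 3 µM, without and then with constant ligand, in 100 mM Tris-HCl pH 7.5, 80 mM KCl, 4 mM MgCl2, BSA, DTT, yeast tRNA and Tween-20. Per-cluster binding curves were fitted to green signal normalised to red-channel RNA signal and control-cluster median Fmax. The apparent Kd is the median of the filtered fits.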

[1] = designed as: OFF switch for flavin mononucleotide, no ligand
[2] = ligand present: flavin mononucleotide, designed as: OFF switch for flavin mononucleotide
[3] = designed as: ON switch for flavin mononucleotide, no ligand
[4] = ligand present: flavin mononucleotide, designed as: ON switch for flavin mononucleotide

Sequence	apparent Kd [1]	apparent Kd [2]	apparent Kd [3]	apparent Kd [4]
AUCAGCUCGUCAGGAUAUACAUCACUGCUUCGGCAGUGUAUUAAGGUCACAUGAGGAUCACCCAUGUAGAAGGGACGAGCUGAU	21.2 nM	142 nM	–	–
AUCAGCUCGUCAGGAUAUACAUCACUGCUUCGGCAGUGUGGUAAGAUCACAUGAGGAUCACCCAUGUAGAAGGGACGAGCUGAU	13.9 nM	217 nM	–	–
AUCAGCUCGUCAGGAUAUACGUCACUGCCUCAGCAGUGUGGUAAGAUCACAUGAGGAUCACCCAUGUAGAAGGGACGAGCUGAU	15.5 nM	299 nM	–	–
AUCAGCUCGUCAGGAUAUACGUCACUGCGUCAGCAGUGUGGCAAGAUCACAUGAGGAUCACCCAUGUAGAAGGGACGAGCUGAU	21.2 nM	399 nM	–	–
AUCAGCUCGUCAGGAUAUACGUCACUGCGUCAGCAGUGUGGUAAGAUCACAUGAGGAUCACCCAUGUAGAAGGGACGAGAUGAU	13.8 nM	247 nM	–	–
AUCAGCUCGUCAGGAUAUACGUCACUGCGUCAGCAGUGUGGUAAGAUUACAUGAGGAUCACCCAUGUAGAAGGGACGAGCUGAU	6.38 nM	8.59 nM	–	–
AUCAGCUCGUCAGGAUAUACGUCACUGCGUUAGCAGUGUGGUAAGAUCACAUGAGGAUCACCCAUGUAGAAGGGACGAGCUGAU	13.8 nM	263 nM	–	–
AUCAGCUCGUUAGGAUAUACGUCACUGCGUCAGCAGUGUGGUAAGAUCACAUGAGGAUCACCCAUGUAGAAGGGACGAGCUGAU	12.8 nM	94.2 nM	–	–
AUCCCGAUAGCAGGAUAUUUCUGCAGUUGUGGUUAGGUCGCCCUACAUGAGGAUCACCCAUGUAGAGAGAAGGGCUGUGGUAAU	6.71 nM	6.83 nM	–	–
AUCCGGGCCCAGAAGGUGCCAGCGAGAGCUGCACAUGAGGAUCACCCAUGUUGUCGGUGACGACGCAAGGAUAUGGGCCCGGAU	–	–	24.4 nM	6.89 nM
AUCCUGCGAGGAUAUACAUAGUGACGUCUGUUUGGUCUUAAACAUGAGGAUCACCCAUGUAGAAGGUGCGUCAC	15.8 nM	19.5 nM	–	–
AUCGUUAACGAAGGAUAUGGUUACAUGAGGAUCACCCAUGUAUUUUUUGUGAUCUUGUUUAAGUUCCAGAAGGUCGUUAACGUA	551 nM	710 nM	–	–
AUCUAGUCAGGAUAUCGUACAAUAUGGAAAACAUAGAGGUACGAGAAGGGACAUGAGGAUCACCCAUGUAAAAC	36.2 nM	38 nM	–	–
AUCUGACAUGAGGAUCACCCAUGUAUUCGAGCAUGAGGAUAUAUGACUCGUCAUCGGCGGAUAGAAGGCAUGGUUG	–	–	97.5 nM	189 nM
AUGAAGUCAGGAUAUGCCACGUAAAGCCAUGGCUUUGGAGUGUAGAAGGGACAUGAGGAUCACCCAUGUUGUCC	30.9 nM	32.2 nM	–	–
AUGACUCGUGUUAGGAUAUCUUCGGCGUGGCUGAUGGAGAAGGGACAUGAGGAUCACCCAUGUAUCCUGGUCGG	71.3 nM	123 nM	–	–
AUGAGAAAAGCAGGAUAUCUAUUGUCUCAGAAACAUGAGGAUCACCCAUGUAGAGAAGGGCUAAGACCGACUCUUCGGAGUUGA	9.66 nM	9.77 nM	–	–
AUGAGAAAAGCAGGAUAUCUAUUGUCUCAGAAACAUGAGGAUCACCCAUGUAGAGAAGGGCUAAGACUGACUCUUCGGAGUUGA	10.6 nM	9.46 nM	–	–
AUGAUGUCAGGAUAUCGUUGGCUCACUUGUGUGUGCCAGUUCGAGAAGGGACAUGAGGAUCACCCAUGUUUUUA	45 nM	252 nM	–	–
AUGCAGCUACCACAGGAUAUACGUGGAUCGACAUGAGGAUCACCCAUGUAUAUCCUAAUAAUUGCGUAGAAGGGUGGUCAGCUGC	–	–	1540 nM	103 nM
AUGCGACAUGAGGAUCACCCAUGUGAGGAUAUGGCCUGUUUGGCGUGUGCUGGCUCUGUCAGAAGGCGCGUGGG	103 nM	270 nM	–	–
AUGCUAGUGUGAGGAUAUCAACAUGAGGAUCACCCAUGUUGGAAGUACCCGACAUGAGGUACGGAUGAGAAGGUACAUUAGCAU	15.6 nM	25.3 nM	–	–
AUGCUGUCAGGAUAUCGUUAAUUUAGUUGUUUGUAUUAGUUCGAGAAGGGACAUGAGGAUCACCCAUGUAUGUA	30.6 nM	54.8 nM	–	–
AUGCUUCACACAGGAUAUACAUGAGGAUCACCCAUGUGUCCUCCGUAAUUGACACCAAUUACGCUGUAGAAGGGUGUGAAGCAU	258 nM	188 nM	–	–
AUGCUUCACACAGGAUAUACAUGAGGAUCACCCAUGUGUCCUCCGUAGCUGACACGAGCUACGCUGUAGAAGGGUGUGAAGCAU	234 nM	223 nM	–	–
AUGCUUUAUGUAGGAUAUGCAUACGGUACGUAUGCAGAAGGACAUGAGGAUCACCCAUGUAUAUUAUUAUUACAUAUCAUACAU	26.6 nM	377 nM	–	–
AUGCUUUAUGUAGGAUAUGCAUACUGUUAGUAUGCAGAAGGACAUGAGGAUCACCCAUGUAUAUUAUUAUUACAUAUCAUACAU	26 nM	311 nM	–	–
AUGGACGCAGGAUAUACAUGAGGAUCACCCAUGUUAGGGUUGUGAGUAGGAAGGGAAGGUAGAAGGGCGAGAGU	120 nM	141 nM	–	–

Sequence	apparent Kd [1]	apparent Kd [2]	apparent Kd [3]	apparent Kd [4]
AUGGACGUCGUAGGAUAUGUAGGAUUCUCCUACAUGAGGAUCACCCAUGUUGACGUGGAGGACGGACAGAAGGACGGUGUCCAU	–	–	7.22 nM	4.8 nM
AUGGAUAUCACAGGAUAUGCUAUGGAUACCAUAGCAGAAGGGUGAUCCAUCCUAUGUGAACACAUGAGGAUCACCCAUGUGUCC	–	–	98.4 nM	17.9 nM
AUGGUACAUGAGGAUCACCCAUGUCAGGAUAUCGGCUGUGACGUGAAAAGAGUGUUAGCGAGAAGGGACUGCAA	37.3 nM	43.1 nM	–	–
AUGGUGACGUAGAAGGGUGACAUGAGGAUCACCCAUGUGCCGAUAUUUUUCGAAAUAUGUCGGCCACAGGAUAUACGUGCCAUC	–	–	68.7 nM	136 nM
AUGGUUGUCGUAGGAUAUGUAGGAUAUUCCUACAUGAGGAUCACCCAUGUUCGCAUGGAAGAAGGACAGAAGGACGAUGACCAC	–	–	1480 nM	9.4 nM
AUGUCUUAGUAGAAGGGACAUCGGCUGGUAAGCAUCAUCUCCUUCUCACAUGAGGAUCACCCAUGUCAGGAUAUACUAAGAUAC	–	38.5 nM	–	–
AUGUUACAUGAGGAUCACCCAUGUGAGGAUAUGUGUACCGGUAAAAAAGUGAUUGGCCACAGAAGGCAUUUGGA	33.2 nM	35.7 nM	–	–
AUGUUACAUGAGGAUCACCCAUGUGAGGAUAUGUGUAUCCCUAAAAAAGUGUGGGACCACAGAAGGUACUUGGA	51.5 nM	50.4 nM	–	–
AUGUUGCGAGGAUAUAUUUAAUGGAUGAUAUUUAUUAGGGAACAUGAGGAUCACCCAUGUAGAAGGUGCAUAAC	63.7 nM	87 nM	–	–
AUUAAACAUGAGGAUCACCCAUGUCAACAAAGUCGAGGAUAUGGGCAAAUAAAAUAUGAACCAGAAGGCGAAUAAU	–	–	213 nM	38.2 nM
AUUAAGCAGCAGGAUAUAAGUAUCUAAAGGUGGUUAGAAGGGCUGACAUGAGGAUCACCCAUGUGCUCUUCGUG	15.7 nM	21.1 nM	–	–
AUUAGCUCGUCAGGAUAUACGUCACUGCGUCAGCAGUGUGGUAAGAUCACAUGAGGAUCACCCAUGUAGAAGGGACGAGCUGAU	13 nM	289 nM	–	–
AUUAUAUAGAAAGGAUAUAGAUUAUUAUUUUAACAUGAGGAUCACCCAUGUAGCCUUAUGUAUAACUAGAAGGUUCAUUUAUUA	72.8 nM	94.4 nM	–	–
AUUAUGCAGCAGGAUAUCGAUCCGCGGUAUGAUCGAGAAGGGCUGACAUGAGGAUCACCCAUGUGCGUCCUAGG	39.8 nM	147 nM	–	–
AUUAUUAAUGCAGGAUAUGAUUAACAUGAGGAUCACCCAUGUGGUGUUGUGAGUAAGGAGAGUGAUCAGAAGGGCAUUUUUUUU	–	–	493 nM	695 nM
AUUAUUUACAUAGGAUAUUGUUACAUGAGGAUCACCCAUGUUUUCAUGGUAUUAAUAUAUUAUUUCAAGAAGGAUGUUGUUACA	–	–	32.2 nM	19.6 nM
AUUAUUUAUAGUUAUUGGUAUUUUACAGAAGGUGAAAGUGUCACAUGAGGAUCACCCAUGUUCUUCAAGGAUAUGUUGUUAUAC	–	–	64.2 nM	11.6 nM
AUUAUUUUGUAGAAGGACGACUAUUAAUUUUUCGUAGGAUAUACUAUUUACAUGAGGAUCACCCAUGUUUAAAUGGAACAAUGU	9.32 nM	10.4 nM	–	–
AUUCCCAACCAGAAGGACAUGAGGAUCACCCAUGUAGGAUAUGGGUGGGUGACCCGAACUUGGACGACAUCACAAUUCUCACAC	–	–	55.6 nM	9.49 nM
AUUGAGUGAGGAUAUCCCGCUGCCGUGCGACCAUGGAGCUGGGAGAAGGCACAUGAGGAUCACCCAUGUGAGUU	19.3 nM	45 nM	–	–
AUUGGUUUGCGAGGAUAUGCUAAUAGUAAGUAUGCAGAAGGCGCGUUACAUAGAACCUCUAGUUACAUGAGGAUCACCCAUGUU	46.2 nM	45.4 nM	–	–
AUUGUAUGGGAAGGAUAUAGAAUAUUAUUUUAACAUGAGGAUCACCCAUGUAACCUUAUGUGUAGCUAGAAGGUCCGUUUGUUA	308 nM	409 nM	–	–
AUUUAUGGCCAGAAGGACAUGAGGAUCACCCAUGUAGGAUAUGGACGAUUUUGCUCGGUGGUUCGUUUAGGAAGCACCGGUGGU	–	–	9.59 nM	7.02 nM
AUUUGACACGUAGGAUAUCGCUCUAAUUUAACACGAGAAGGACGUACAUGAGGAUCACCCAUGUUAAAUGGUGUAGUUUAUUUG	82.1 nM	164 nM	–	–
AUUUGCCUAGGAUAUACUCGGGCCCGCUCAUACUCCAAUGGACAUGAGGAUCACCCAUGUAGAAGGAGGAACCA	16 nM	20 nM	–	–
CAAACGUGAGGAUAUACAUGAGGAUCACCCAUGUGUUCCUCUAAACUGAAGAAGUAAUGUAGAAGGCACGUUUG	43.1 nM	19.4 nM	–	–
CAAAGUGGAGGAUAUACAUGAGGAUCACCCAUGUAAGGACAAUAAAUAAGAAGAAGAAGUAGAAGGCCACUCAA	31.1 nM	41.6 nM	–	–
